Data as given in ChEMBL document CHEMBL3616417, “Discovery of selective N-[3-(1-methyl-piperidine-4-carbonyl)-phenyl]-benzamide-based 5-HT₁ F receptor agonists: Evolution from bicyclic to monocyclic cores” (Bioorg Med Chem Lett, 2015).
Active and inactive are the calls of the source. The calls are words filed in the database; no cut-off is given here.

How the values were obtained:
[1] = molecular target: 5-hydroxytryptamine receptor 1B (Homo sapiens) (UniProt P28222); experiment: Binding affinity to human 5HT1B receptor by radioligand binding assay
5-hydroxytryptamine receptor 1B (Homo sapiens), sequence (P28222 whole entry): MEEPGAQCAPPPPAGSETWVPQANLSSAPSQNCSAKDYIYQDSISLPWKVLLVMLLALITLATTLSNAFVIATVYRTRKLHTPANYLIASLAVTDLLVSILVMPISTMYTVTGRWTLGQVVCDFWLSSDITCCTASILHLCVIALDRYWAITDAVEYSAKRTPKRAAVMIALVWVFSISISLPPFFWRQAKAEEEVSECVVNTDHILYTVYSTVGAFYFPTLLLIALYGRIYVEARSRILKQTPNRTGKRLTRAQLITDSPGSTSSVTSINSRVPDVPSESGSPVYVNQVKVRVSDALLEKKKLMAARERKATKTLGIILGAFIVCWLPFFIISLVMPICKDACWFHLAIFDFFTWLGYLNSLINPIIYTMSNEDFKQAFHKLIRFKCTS
Method in brief: (§1)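 In vitro radioligand displacement binding on cell lines expressing the appropriate human serotonin receptor subtype. Affinity is expressed as Ki (nM), each the mean of at least two determinations.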

[2] = molecular target: 5-hydroxytryptamine receptor 1D (Homo sapiens) (UniProt P28221); experiment: Inhibition of radioligand binding to human 5HT1D receptor at 10 uM
5-hydroxytryptamine receptor 1D (Homo sapiens), sequence (P28221 whole entry): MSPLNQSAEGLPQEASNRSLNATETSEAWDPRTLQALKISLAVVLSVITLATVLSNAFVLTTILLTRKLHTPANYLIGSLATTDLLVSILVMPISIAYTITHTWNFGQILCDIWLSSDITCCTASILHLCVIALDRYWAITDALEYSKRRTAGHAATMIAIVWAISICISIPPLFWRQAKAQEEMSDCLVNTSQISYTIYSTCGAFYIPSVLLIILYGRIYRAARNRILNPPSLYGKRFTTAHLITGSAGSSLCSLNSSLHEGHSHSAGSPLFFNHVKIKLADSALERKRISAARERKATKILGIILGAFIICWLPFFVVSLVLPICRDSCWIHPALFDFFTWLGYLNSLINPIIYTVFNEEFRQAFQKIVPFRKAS
Method in brief: (§2)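 Single-concentration radioligand displacement at 10 µM test compound in cell lines expressing the human 5-HT1A, 5-HT1B or 5-HT1D receptor. Read-out is percent inhibition of radioligand binding.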

[3] = molecular target: 5-hydroxytryptamine receptor 1B (Homo sapiens) (UniProt P28222); experiment: Inhibition of radioligand binding to human 5HT1B receptor at 10 uM; method in brief: as §2
[4] = molecular target: T1, 5-hydroxytryptamine receptor 1A (Homo sapiens) (UniProt P08908); experiment: Binding affinity to human 5HT1A receptor by radioligand binding assay; method in brief: as §1
T1 sequence (whole entry): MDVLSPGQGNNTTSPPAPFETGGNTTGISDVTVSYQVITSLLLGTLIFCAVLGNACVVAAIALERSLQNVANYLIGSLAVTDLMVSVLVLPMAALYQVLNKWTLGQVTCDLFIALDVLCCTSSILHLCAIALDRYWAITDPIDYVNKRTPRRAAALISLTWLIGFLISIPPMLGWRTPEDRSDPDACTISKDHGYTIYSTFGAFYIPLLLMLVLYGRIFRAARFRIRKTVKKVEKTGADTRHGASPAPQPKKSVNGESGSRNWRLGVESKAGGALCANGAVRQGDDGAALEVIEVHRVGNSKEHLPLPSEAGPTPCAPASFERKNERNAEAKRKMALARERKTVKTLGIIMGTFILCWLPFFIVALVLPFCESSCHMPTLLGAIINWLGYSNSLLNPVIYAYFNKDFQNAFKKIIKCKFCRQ

[5] = molecular target: T2, 5-hydroxytryptamine receptor 1F (Homo sapiens, UniProt P30939); experiment: Binding affinity to human 5HT1F receptor by radioligand binding assay; method in brief: as §1
T2 sequence (P30939 whole entry): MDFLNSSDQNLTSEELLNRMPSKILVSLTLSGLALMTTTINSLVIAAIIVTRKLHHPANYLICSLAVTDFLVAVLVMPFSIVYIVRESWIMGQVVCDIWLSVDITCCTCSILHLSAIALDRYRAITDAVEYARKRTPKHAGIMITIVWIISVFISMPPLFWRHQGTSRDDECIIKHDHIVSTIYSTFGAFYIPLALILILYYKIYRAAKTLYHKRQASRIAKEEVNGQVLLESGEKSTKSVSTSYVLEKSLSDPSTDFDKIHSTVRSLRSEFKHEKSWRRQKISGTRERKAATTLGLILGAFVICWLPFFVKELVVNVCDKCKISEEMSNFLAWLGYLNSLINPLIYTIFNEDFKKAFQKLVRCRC

[6] = molecular target: 5-hydroxytryptamine receptor 1D (Homo sapiens) (UniProt P28221); experiment: Binding affinity to human 5HT1D receptor by radioligand binding assay; method in brief: as §1
[7] = molecular target: T1, 5-hydroxytryptamine receptor 1A (Homo sapiens); experiment: Inhibition of radioligand binding to human 5HT1A receptor at 10 uM; method in brief: as §2
[8] = molecular target: 5-HT1A/5-HT1F (Homo sapiens) (UniProt P30939+P08908); experiment: Selectivity index, ratio of Ki for human 5HT1A receptor to Ki for human 5HT1F receptor
Method in brief: (§3)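 Ratio of the Ki at the 5-HT1A, 5-HT1B or 5-HT1D receptor to the Ki at the 5-HT1F receptor. Each Ki comes from at least two radioligand binding determinations in cell lines expressing the human receptor.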

[9] = molecular target: 5-HT1B/5-HT1F (Homo sapiens) (UniProt P30939+P28222); experiment: Selectivity index, ratio of Ki for human 5HT1B receptor to Ki for human 5HT1F receptor; method in brief: as §3
5-HT1B/5-HT1F (Homo sapiens), sequence (P28222 whole entry, looked up, one chain of several): as the sequence (P28222 whole entry) above

[10] = molecular target: 5-HT1D/5-HT1F (Homo sapiens) (UniProt P30939+P28221); experiment: Selectivity index, ratio of Ki for human 5HT1D receptor to Ki for human 5HT1F receptor; method in brief: as §3
5-HT1D/5-HT1F (Homo sapiens), sequence (P28221 whole entry, looked up, one chain of several): as the sequence (P28221 whole entry) above

[11] = molecular target: T2, 5-hydroxytryptamine receptor 1F; experiment: Agonist activity at human 5HT1F receptor expressed in LM(tk-) cells by [35S]GTPgammaS binding assay; assay type: functional, cell-based
[12] = molecular target: T3, 5-hydroxytryptamine receptor 1F (Homo sapiens) (UniProt P30939); experiment: Agonist activity at human 5HT1F receptor expressed in LM(tk-) cells by [35S]GTPgammaS binding assay relative to 5-HT; assay type: functional, cell-based
T3 sequence (whole entry): T2 sequence (P30939 whole entry)

| SMILES | Activity [1] | inhibition [2] | inhibition [3] | Activity [4] | Ki [5] | Activity [6] | inhibition [7] | Ratio Ki [8] | Ratio Ki [9] | Ratio Ki [10] | EC50 [11] | Emax [12] |
| --- | --- | --- | --- | --- | --- | --- | --- | --- | --- | --- | --- | --- |
| CN1CCC(C(=O)c2cc(NC(=O)c3ccc(F)cc3)ccc2F)CC1 | inactive | < 50% | < 50% | inactive | 1300 nM | inactive | < 50% | – | – | – | – | – |
| CN1CCC(C(=O)c2cccc(NC(=O)c3ccc(F)cc3)c2Cl)CC1 | – | – | – | – | 1700 nM | – | – | 0.3 | 1.6 | 0.2 | – | – |
| CN1CCC(C(=O)c2ccnc(NC(=O)c3ccc(F)cc3)c2)CC1 | – | – | – | – | 2400 nM | – | – | 0.7 | 2 | 0.5 | – | – |
| CN1CCC(C(=O)c2cc(NC(=O)c3ccc(F)cc3)ccn2)CC1 | inactive | < 50% | < 50% | inactive | – | inactive | < 50% | – | – | – | – | – |
| CN1CCC(C(=O)c2cc(F)cc(NC(=O)c3ccc(F)cc3)c2)CC1 | inactive | < 50% | < 50% | – | 41 nM | inactive | – | 22 | – | – | – | – |
| CN1CCC(C(=O)c2cccc(NC(=O)c3ccc(F)cc3)c2F)CC1 | inactive | < 50% | < 50% | inactive | 8.3 nM | inactive | < 50% | – | – | – | 55 nM | 85% |
| Cc1c(NC(=O)c2ccc(F)cc2)cccc1C(=O)C1CCN(C)CC1 | inactive | < 50% | < 50% | inactive | 870 nM | inactive | < 50% | – | – | – | – | – |
| CN1CCC(C(=O)c2cccc(NC(=O)c3ccc(F)cc3)c2)CC1 | inactive | – | < 50% | – | 5.1 nM | – | – | 170 | – | 730 | 87 nM | 79% |
| CN1CCC(C(=O)c2cccc(NC(=O)c3ccc(F)cc3)c2O)CC1 | – | < 50% | – | inactive | 1100 nM | inactive | < 50% | – | 2.5 | – | – | – |
| CN1CCC(C(=O)c2ccc(F)c(NC(=O)c3ccc(F)cc3)c2)CC1 | inactive | < 50% | < 50% | – | 530 nM | inactive | – | 2 | – | – | – | – |
| COc1c(NC(=O)c2ccc(F)cc2)cccc1C(=O)C1CCN(C)CC1 | – | – | – | – | 610 nM | – | – | 0.5 | 4.3 | 3.4 | – | – |
| CN1CCC(c2c[nH]c3ccc(NC(=O)c4ccc(F)cc4)cc23)CC1 | – | – | – | – | – | – | – | 5 | 54 | 98 | – | – |
| CN1CCC(C(=O)c2cccc(NC(=O)c3ccc(F)cc3)n2)CC1 | inactive | – | < 50% | – | 9.5 nM | – | – | 91 | – | 110 | 110 nM | 90% |
| CN1CCC(C(=O)c2cncc(NC(=O)c3ccc(F)cc3)c2)CC1 | inactive | – | < 50% | – | 3200 nM | – | – | 1 | – | 0.6 | – | – |
